The subject of experiment [1] is PANC-1. The experiment can be described thus: Cytotoxicity against human PANC1 cells in nutrient-deprived condition. The class given is functional. The gist of the method: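 PANC-1 cells seeded at 2×10^4 per well, grown 24 h in DMEM at 37 °C, 5% CO₂, PBS-washed, then switched to nutrient-deprived medium (NDM) or DMEM with serial dilutions of pure compounds (1–256 µM). Incubated 24 h, washed, then 2 h with DMEM containing 10% WST-8 and read at 450 nm. Endpoint reported as PC₁₀₀.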

Experiment [2] deals with PANC-1. The experiment can be described thus: Cytotoxicity against human PANC1 cells in nutrient-deprived condition assessed as complete preferential cell death at 1 uM. The following applies: TDE = time-dependent effect. The class given is functional, cell-based. Summed up:
(§1)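 PANC-1 cells (2×10^4 per well, 24 h preculture in DMEM, 37 °C, 5% CO₂) were PBS-washed and exposed in NDM or DMEM for 3, 6, 9, 12 and 24 h. Morphology was checked by phase-contrast microscopy at 20×. Cells were then washed and given 2 h of 10% WST-8 in DMEM, with absorbance read at 450 nm. Viability was taken from the mean of three wells.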

Experiment [3] has as its system PANC-1. The experiment can be described thus: Cytotoxicity against human PANC1 cells in nutrient-deprived condition assessed as preferential cell death within 3 hrs. The class given is functional, cell-based. The gist of the method:
as §1

Among the data in ChEMBL document CHEMBL1151796, “Novel anticancer agents, kayeassamins C-I from the flower of Kayea assamica of Myanmar” (2008) are Cytotoxicity and Activity values, retold here.

With `CCCC(=O)c1c2c(c3oc(=O)cc(CCC)c3c1O)CC(C(C)(C)O)O2` (stereo not given), in the experiment on PANC-1 [1], the Cytotoxicity amounted to 64 µM.

Consider `CC[C@H](O)c1cc(=O)oc2c(C(=O)CC(C)C)c(O)c3c(c12)OC(C)(C)C=C3`, for which the Cytotoxicity in the experiment on PANC-1 [1] was 32 µM.

With `CCCC(=O)c1c(O)c(CC=C(C)C)c2oc(=O)cc(CCC)c2c1O`, the Cytotoxicity with PANC-1 [1] came out at 2 µM.

With `CCCC(=O)c1c(O)c(CC=C(C)C)c(O)c2c(-c3ccccc3)cc(=O)oc12`, the Cytotoxicity in the experiment on PANC-1 [1] was determined as 8 µM.

In turn, `CCCC(=O)c1c2c(c3oc(=O)cc(-c4ccccc4)c3c1O)C=CC(C)(C)O2` had a Cytotoxicity in the experiment on PANC-1 [1] of over 256 µM.

For the compound `COc1cc(C[C@H]2C(=O)OC[C@@H]2Cc2ccc(OC)c(OC)c2)ccc1O` [ARCTIGENIN], the Cytotoxicity in the experiment on PANC-1 [1] is 1 µM.

In the case of `CCCC(=O)c1c(O)c(C/C=C(\C)CCC=C(C)C)c(O)c2c([C@@H](O)CC)cc(=O)oc12` [KAYEASSAMIN A], in the experiment on PANC-1 [1], the Cytotoxicity worked out at 1 µM.

For the compound `CCCC(=O)c1c(O)c(C/C=C(\C)CCC=C(C)C)c2oc(=O)cc([C@@H](O)CC)c2c1O` [KAYEASSAMIN B], the Cytotoxicity in the experiment on PANC-1 [1] turned out to be 1 µM.

On to `CCC(C)C(=O)c1c(O)c(C/C=C(\C)CCC=C(C)C)c2oc(=O)cc([C@@H](O)CC)c2c1O` (stereo not given in full) [KAYEASSAMIN C], for which the Cytotoxicity in the experiment with PANC-1 [1] turned out to be 4 µM.

In turn, `CC[C@H](O)c1cc(=O)oc2c(C/C=C(\C)CCC=C(C)C)c(O)c(C(=O)CC(C)C)c(O)c12` [KAYEASSAMIN D] showed a Cytotoxicity with PANC-1 [1] of 1 µM. Also, in the experiment with PANC-1 [2], the Activity result was “tde”.

For the compound `CCCC(=O)c1c(O)c(CC=C(C)C)c2oc(=O)cc([C@@H](O)CC)c2c1O` [KAYEASSAMIN E], in the experiment with PANC-1 [3], the Activity result is “Dose-dependent effect”. For the same compound, the Cytotoxicity in the experiment on PANC-1 [1] is 1 µM.

`CCC(C)C(=O)c1c(O)c(CC=C(C)C)c2oc(=O)cc([C@@H](O)CC)c2c1O` (stereo not given in full) [KAYEASSAMIN F] gave a Cytotoxicity with PANC-1 [1] of 2 µM.

For the compound `CC[C@H](O)c1cc(=O)oc2c(CC=C(C)C)c(O)c(C(=O)CC(C)C)c(O)c12` [KAYEASSAMIN G], the Activity entry in the experiment on PANC-1 [3] (TDE = time-dependent effect) is “tde”. The Cytotoxicity in the experiment with PANC-1 [1] was 1 µM.

Consider `CCCC(=O)c1c(O)c(CC=C(C)C)c2oc(=O)cc3c2c1OC(C)C3` (stereo not given) [KAYEASSAMIN H], for which, in the experiment on PANC-1 [1], the Cytotoxicity came out at 64 µM.

As to `CCCC(=O)c1c(O)c2c(c3c([C@@H](O)CC)cc(=O)oc13)OC(C)(CCC=C(C)C)C=C2` (stereo not given in full) [KAYEASSAMIN I], the Cytotoxicity with PANC-1 [1] worked out at 64 µM.

With `CCCC(=O)c1c(O)c(CC=C(C)C)c2oc(=O)cc(-c3ccccc3)c2c1O` [MAMMEA A/AC], the Cytotoxicity in the experiment on PANC-1 [1] turned out to be 16 µM.

As to `CC(C)CC(=O)c1c2c(c3oc(=O)cc(-c4ccccc4)c3c1O)C=CC(C)(C)O2` [MAMMEIGIN], in the experiment on PANC-1 [1], the Cytotoxicity turned out to be 32 µM.
